From ChEMBL document CHEMBL1122273, “5-sulfamoylorthanilic acids, a sulfonamide series with salidiuretic activity” (J Med Chem, 1983)
Activity calls are given as the source filed them. No cut-off for these calls is given here.

What was measured:
[1] = species: Rattus norvegicus; assay: Saluretic activity in the rat measured as concentration of K+ in urine; assay type: functional
How it was run: (§1)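 Rats deprived of food 24 h, water ad libitum, dosed 50 mg/kg by stomach tube as suspension in 2% starch, no extra water load. Groups of three in diuresis funnels; urine over first 5 h collected. Na⁺ and K⁺ by flame photometry, Cl⁻ argentometrically; expressed as mequiv/kg.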

[2] = species: Rattus norvegicus; assay: Saluretic activity in the rat measured as concentration of chloride in urine; assay type: functional; how it was run: as §1
[3] = tested on: Canis familiaris; assay: Diuretic activity in the dog (2 animals/dose) at (dose 1.56 mg/Kg), when administered perorally; assay type: functional, Canis lupus familiaris, Urine
How it was run: (§2)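 Trained male beagles, fasted 24 h with tap water ad libitum. Bladder emptied by catheter, then 20 mL/kg tap water by stomach tube, with 4 mL/kg water at each hourly catheterization up to 8 h. The first 2 h of urine served as control. Oral dosing came after the second catheterization, and 1–6 h urine was pooled. Na⁺ and K⁺ were measured by flame photometry, Cl⁻ argentometrically, in mequiv/kg.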

[4] = tested on: Canis familiaris; assay: Saluretic activity in the dog measured as concentration of Cl - in urinary excretion (2 animals/dose) at (dose mg/Kg, po); assay type: functional, Canis lupus familiaris, Urine
How it was run: (§3)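 Male beagles trained to the procedures, food withdrawn 24 h before, tap water ad libitum. Bladder emptied by catheter, then 20 mL/kg tap water by stomach tube, plus 4 mL/kg orally at each hourly catheterization up to 8 h. The first 2 h of urine served as control. Compound given orally after the second catheterization. Urine from 1–6 h post-dose pooled; Na⁺ and K⁺ by flame photometry, Cl⁻ argentometrically, in mequiv/kg.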

[5] = tested on: Canis familiaris; assay: Saluretic activity in the dog measured as concentration of Na+ in urinary excretion (2 animals/dose) at (dose 1.56 mg/Kg, po); assay type: functional, Canis lupus familiaris, Urine
How it was run: (§4)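 Male beagles trained to rest on a table and to accept stomach tube and catheter. Food withdrawn 24 h before, tap water ad libitum. Bladder emptied by catheter, then 20 mL/kg tap water by stomach tube. Catheterized hourly up to 8 h with 4 mL/kg water orally each time; first 2 h urine served as control. Oral dosing after second catheterization. Pooled 1–6 h urine; Na⁺/K⁺ by flame photometry, Cl⁻ argentometrically.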

[6] = tested on: Canis familiaris; assay: Saluretic activity in the dog measured as concentration of K+ in urinary excretion (2 animals/dose) at (dose 1.56 mg/Kg, po); assay type: functional, Canis lupus familiaris, Urine; how it was run: as §4
[7] = species: Rattus norvegicus; assay: Saluretic activity in the rat measured as concentration of Na+ in urine; assay type: functional; how it was run: as §1
[8] = species: Rattus norvegicus; assay: Diuretic activity in the rats, determined by a modified Lipschitz test; assay type: functional, Urine
How it was run: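 Modified Lipschitz test: rats deprived of water 24 h, grouped in threes of similar weight in diuresis funnels. Oral dose of 50 mg/kg, suspended in 2% starch solution, by stomach tube.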

[9] = It is the ratio, measured as saluretic activity in the dog as concentration of Na+ in urinary excretion (dose 1.56 mg/Kg, po) to that of K; assay type: functional, Urine; how it was run: as §2
[10] = It is the ratio, measured as saluretic activity in the dog as concentration of Cl- in urinary excretion (dose 1.56 mg/Kg, po) to that of (Na+)+(K+); assay type: functional, Urine; how it was run: as §2
[11] = tested on: Canis familiaris; assay: Salidiuretic activity in the dog measured as concentration of Cl - in urinary excretion (2 animals/dose) at (dose 1.56 mg/Kg, perorally); assay type: functional, Canis lupus familiaris, Urine; how it was run: as §3
[12] = tested on: Canis familiaris; assay: Salidiuretic activity in the dog measured as concentration of K+ in urinary excretion (2 animals/dose) at (dose 1.56 mg/Kg, perorally); assay type: functional, Canis lupus familiaris, Urine; how it was run: as §3
[13] = tested on: Canis familiaris; assay: Saluretic activity in the dog measured as concentration of Na+ in urinary excretion (2 animals/dose) at (dose 1.56 mg/Kg, perorally); assay type: functional, Canis lupus familiaris, Urine; how it was run: as §4
[14] = tested on: Rattus norvegicus; assay: Saluretic activity on the basis of the 50 mg/kg perorally rat assay; Compound is found to be moderately active; assay type: functional, organism-based; design: dose 50 mg/kg; how it was run: as §1
[15] = tested on: Canis familiaris; assay: Saluretic activity on the basis of the 1.56 mg/Kg perorally dog assay; Compound is found to be highly active.; assay type: functional, organism-based; settings: Canis lupus familiaris; how it was run: as §4
[16] = It is the ratio, measured as saluretic activity in the dog as concentration of Na+ in urinary excretion (dose 1.56 mg/Kg, perorally) to that of K; assay type: functional, Urine; how it was run: as §2
[17] = It is the ratio, measured as saluretic activity in the dog as concentration of Cl- in urinary excretion (dose 1.56 mg/Kg, perorally) to that of (Na+)+(K+); assay type: functional, Urine; how it was run: as §2
[18] = tested on: Canis familiaris; assay: Saluretic activity in the dog measured as concentration of K+ in urinary excretion (2 animals/dose) at (dose 1.56 mg/Kg, perorally); assay type: functional, Canis lupus familiaris, Urine; how it was run: as §3
[19] = tested on: Canis familiaris; assay: Saluretic activity in the dog measured as concentration of Cl- in urinary excretion (2 animals/dose) at (dose 1.56 mg/Kg, perorally); assay type: functional, Canis lupus familiaris, Urine; how it was run: as §3

| Compound | Saluretic activity [1] [m equiv 5hr-1 kg-1] | Saluretic activity [2] [m equiv 5hr-1 kg-1] | Diuretic activity [3] [ml kg-1 6hr-1] | Saldiuretic activity [4] [m equiv 6hr-1 kg-1] | Saluretic activity [5] [m equiv 6hr-1 kg-1] | Saldiuretic activity [6] [m equiv 6hr-1 kg-1] | Saluretic activity [7] [m equiv 5hr-1 kg-1] | Diuretic activity [8] [mL/kg] | Ratio [9] | Ratio [10] | Saldiuretic activity [11] [m equiv 6hr-1 kg-1] | Saldiuretic activity [12] [m equiv 6hr-1 kg-1] | Saluretic activity [13] [m equiv 6hr-1 kg-1] | Saldiuretic activity [14] | Saldiuretic activity [15] | Ratio [16] | Ratio [17] | Saluretic activity [18] [m equiv 6hr-1 kg-1] | Saldiuretic activity [19] [m equiv 6hr-1 kg-1] |
| --- | --- | --- | --- | --- | --- | --- | --- | --- | --- | --- | --- | --- | --- | --- | --- | --- | --- | --- | --- |
| NS(=O)(=O)c1cc(S(=O)(=O)[O-])c(NCc2ccco2)cc1[S+]([O-])c1ccccc1.[K+] (stereo not given) | 1.5 | 1.7 | 48.4 | 1.27 | 0.59 | 0.33 | 0.8 | 0.8 | 1.8 | 1.3 | – | – | – | – | – | – | – | – | – |
| NS(=O)(=O)c1cc(S(=O)(=O)[O-])c(NCCc2ccco2)cc1Cl.[Na+] | 1.8 | 6.1 | 29.3 | – | – | – | 4.6 | 1.9 | – | – | 0.76 | 0.15 | 0.56 | – | – | – | – | – | – |
| NCc1cccs1.NS(=O)(=O)c1cc(S(=O)(=O)O)c(NCc2cccs2)cc1Cl | 1.7 | 3.3 | 44.5 | – | – | – | 2.7 | 1 | – | – | – | – | 2.33 | Weak activity | Active | 4.2 | 0.95 | 0.55 | 2.76 |
